From PubChem BioAssay
Shown are actives, neighbours in structure and some others; about 3.5% of the full set was active somewhere.
MrgX1 antagonist – human MrgX1 receptor antagonism, primary screen | Q96LB2 | MRGX1-HEK293 calcium flux, Fluo-4, BAM8-22 antagonism; active compounds read low | B-score at 10 µM | actives 1.3% (n = 310,000) | AID 588676;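 active = calcium-response B-score plate-corrected more than 3 library SD below zero, starting fluorescence within 5 deviations, no agonist response on first addition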;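 also: peak minus trough fluorescence over baseline after final BAM8-22 challenge near maximal dose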
RGS4 inh – inhibitors of human RGS4. P49798. HEK293 M3R/RGS4 inducible, Fluo-4 calcium flux; active compounds read high; triggered by carbachol at its EC20. B-score at 10 µM. actives 0.45% (n = 310,000). AID 463165;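 active = B-score, a plate-corrected calcium signal, over three deviations above library mean, with baseline fluorescence within five deviations of library mean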;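 also: RGS4 expression induced by doxycycline in cells with stable M3 receptor; B-score is computed from the integrated fluorescence ratio over baseline after carbachol; higher B-score means a larger calcium signal and so more RGS4 inhibition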
Target sequence (P49798 whole entry, looked up): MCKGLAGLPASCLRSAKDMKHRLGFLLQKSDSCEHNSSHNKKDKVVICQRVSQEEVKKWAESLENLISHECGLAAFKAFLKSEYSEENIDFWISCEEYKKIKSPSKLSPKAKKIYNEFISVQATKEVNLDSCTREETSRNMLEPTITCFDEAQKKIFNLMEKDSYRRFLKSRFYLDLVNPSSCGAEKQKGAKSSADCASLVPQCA
MrgX1 ag – activates human MrgX1 receptor signaling; MrgX1-HEK293 cells, Fluo-4 calcium fluorescence, agonist mode; active compounds read high; B-score at 10 µM; actives 0.44% (n = 310,000);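 active = calcium response B-score plate-corrected fluorescence ratio at least 3 library SD, with starting fluorescence B-score inside 5 SD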
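Test system: Stable human MrgX1 HEK293 cell line | Schedule: Overnight plating before 1 h dye loading | Read-out basis: Baseline-normalised fluorescence change ratio, B-scored | Detection: Kinetic calcium dye fluorescence, Fluo-4 NW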
MrgX1 PAM – allosterically activates human MrgX1 receptor signaling; Q96LB2; actives 0.63% (n = 310,000); MrgX1-HEK293, Fluo-4 calcium flux, FDSS; active compounds read high; B-score at 10 µM;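 active = plate-corrected calcium response at least 3 library SD above typical, normal starting fluorescence, not activating the receptor alone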;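 also: compound read alongside a low EC10 to EC30 dose of BAM8-22 agonist; peak minus trough fluorescence over baseline measured at the second addition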
RGS4 pot – RGS4 potentiation or activation | HEK293 M3R/inducible RGS4, carbachol calcium flux Fluo4; active compounds read low | B-score at 10 µM | actives 0.92% (n = 310,000) | AID 463111;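 active = B-score of the integrated calcium signal more than 4 SD below the library mean, with starting fluorescence not abnormally high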;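 also: negative B-score means reduced calcium response which marks RGS4 activation or potentiation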
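System – HEK293 FlpIn-TREx cells, stable M3R, doxycycline-inducible RGS4 · Reagent – ECmax carbachol challenge · Times – compound preincubation 20 min at room temperature before agonist · Technique – Fluo4 fluorescence kinetic imaging of calcium · Measure – B score of integrated Fluo4 ratio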
An asterisk follows results filed as active.

How did CCn1nc(C)c(CN2CCCC(C(=O)c3cccc(OC(C)C)c3)C2)c1C (stereo not given) do in these assays?
MrgX1 antagonist: inactive; RGS4 inh: inactive; MrgX1 ag: inactive; MrgX1 PAM: inactive; RGS4 pot: inactive

What do the screens show for `COc1ccccc1NC(=S)NCc1ccc2c(c1)cc(C)n2C`?
MrgX1 antagonist: inactive; RGS4 inh: inactive; MrgX1 ag: inactive; MrgX1 PAM: inactive; RGS4 pot: inactive

How did Brc1ccc(-c2csc(Nc3nc(-c4ccc(Br)cc4)cs3)n2)cc1 do in these assays?
MrgX1 antagonist: -4.52*; RGS4 inh: inactive; MrgX1 ag: inactive; MrgX1 PAM: inactive; RGS4 pot: inactive

Results for O=C(NC1CCCCCC1)c1cc(=O)[nH]c2ccc(S(=O)(=O)N3CCOCC3)cc12 ?
MrgX1 antagonist: inactive; RGS4 inh: inactive; MrgX1 ag: inactive; MrgX1 PAM: inactive; RGS4 pot: inactive

Results for O=C(CSc1nnc(-c2ccccc2Cl)o1)N1CCCC1 ?
MrgX1 antagonist: inactive; RGS4 inh: inactive; MrgX1 ag: inactive; MrgX1 PAM: inactive; RGS4 pot: inactive

Results for NS(=O)(=O)c1ccc(O)c(N2C(=O)c3cccc4c(C(=O)O)ccc(c34)C2=O)c1 ?
MrgX1 antagonist: inactive; RGS4 inh: inactive; MrgX1 ag: inactive; MrgX1 PAM: inactive; RGS4 pot: inactive

What do the screens show for `O=C(CN(C(=O)c1csnn1)c1cccc2ccccc12)NCc1ccc(F)cc1`?
MrgX1 antagonist: inactive; RGS4 inh: inactive; MrgX1 ag: inactive; MrgX1 PAM: inactive; RGS4 pot: inactive

What do the screens show for `CCC(C)c1ccccc1N1CC(C(=O)NCCc2ccc(OC)c(OC)c2)CC1=O` (stereo not given)?
MrgX1 antagonist: inactive; RGS4 inh: inactive; MrgX1 ag: inactive; MrgX1 PAM: inactive; RGS4 pot: inactive

What do the screens show for `O=C(NN1C(=O)/C(=C/c2ccc(O)c([N+](=O)[O-])c2)SC1=S)c1ccccc1Cl`?
MrgX1 antagonist: inactive; RGS4 inh: inactive; MrgX1 ag: inactive; MrgX1 PAM: inactive; RGS4 pot: inactive

Results for Cc1ccc(S(=O)(=O)N2CCC(=O)N(C(COCc3ccc(C(F)(F)F)cc3)Cc3ccccc3)CC2)cc1 (stereo not given) ?
MrgX1 antagonist: inactive; RGS4 inh: inactive; MrgX1 ag: inactive; MrgX1 PAM: inactive; RGS4 pot: -7.3*

Results for C=CCN1C(=O)/C(=C/c2ccc(O)c(OC)c2)S/C1=N/c1nccs1 ?
MrgX1 antagonist: inactive; RGS4 inh: inactive; MrgX1 ag: inactive; MrgX1 PAM: 9.04*; RGS4 pot: inactive

How did O=S(=O)(c1ccc2c(c1)OCCO2)N1CCC(O)(c2ccc(Cl)cc2)CC1 do in these assays?
MrgX1 antagonist: inactive; RGS4 inh: inactive; MrgX1 ag: inactive; MrgX1 PAM: inactive; RGS4 pot: inactive

Results for N#C/C(=C\c1ccc(Cl)cc1)c1nc2ncccc2[nH]1 ?
MrgX1 antagonist: inactive; RGS4 inh: inactive; MrgX1 ag: inactive; MrgX1 PAM: 18.8*; RGS4 pot: inactive

Results for O=C1CC(c2ccccc2)CC(O)=C1C=NCCc1ccccc1 (stereo not given) ?
MrgX1 antagonist: inactive; RGS4 inh: inactive; MrgX1 ag: inactive; MrgX1 PAM: 10.7*; RGS4 pot: inactive

How did CCSc1nc2sc3c(c2c(=O)n1-c1ccccc1C)CCN(C)C3 do in these assays?
MrgX1 antagonist: inactive; RGS4 inh: inactive; MrgX1 ag: inactive; MrgX1 PAM: inactive; RGS4 pot: inactive

Results for CSc1ccc(CN2CCC(CO)(CCOc3ccccc3)CC2)cc1 ?
MrgX1 antagonist: inactive; RGS4 inh: inactive; MrgX1 ag: inactive; MrgX1 PAM: inactive; RGS4 pot: -6.99*

How did COc1ccc(C(=O)NCC(=O)N/N=C(\C)Cc2ccccc2)cc1 do in these assays?
MrgX1 antagonist: inactive; RGS4 inh: inactive; MrgX1 ag: inactive; MrgX1 PAM: 7.02*; RGS4 pot: inactive

Results for O=[N+]([O-])c1ccc(Oc2cccc(Br)c2)c2ccncc12 ?
MrgX1 antagonist: inactive; RGS4 inh: inactive; MrgX1 ag: inactive; MrgX1 PAM: 7.87*; RGS4 pot: inactive

How did CCCCCCCCCCn1c2c(c(=N)c3c1CCC3)CCC2 do in these assays?
MrgX1 antagonist: -6.17*; RGS4 inh: inactive; MrgX1 ag: inactive; MrgX1 PAM: inactive; RGS4 pot: -8.74*
